Reference: ChEMBL document CHEMBL1143731, “Synthesis and pharmacological testing of polyaminoquinolines as blockers of the apamin-sensitive Ca2+-activated K+ channel (SK(Ca))” (Bioorg Med Chem, 2007)

Key:
[1] = target: Small conductance calcium-activated potassium channel protein 3 (Rattus norvegicus) (UniProt P70605); experiment: Ratio of concentration drug to dequalinium to cause 50% inhibition of SKca channel-mediated after-hypepolarization in rat sympathetic neurons; format: cell-based; details: Sympathetic neuron
Small conductance calcium-activated potassium channel protein 3 (Rattus norvegicus), sequence (P70605 whole entry): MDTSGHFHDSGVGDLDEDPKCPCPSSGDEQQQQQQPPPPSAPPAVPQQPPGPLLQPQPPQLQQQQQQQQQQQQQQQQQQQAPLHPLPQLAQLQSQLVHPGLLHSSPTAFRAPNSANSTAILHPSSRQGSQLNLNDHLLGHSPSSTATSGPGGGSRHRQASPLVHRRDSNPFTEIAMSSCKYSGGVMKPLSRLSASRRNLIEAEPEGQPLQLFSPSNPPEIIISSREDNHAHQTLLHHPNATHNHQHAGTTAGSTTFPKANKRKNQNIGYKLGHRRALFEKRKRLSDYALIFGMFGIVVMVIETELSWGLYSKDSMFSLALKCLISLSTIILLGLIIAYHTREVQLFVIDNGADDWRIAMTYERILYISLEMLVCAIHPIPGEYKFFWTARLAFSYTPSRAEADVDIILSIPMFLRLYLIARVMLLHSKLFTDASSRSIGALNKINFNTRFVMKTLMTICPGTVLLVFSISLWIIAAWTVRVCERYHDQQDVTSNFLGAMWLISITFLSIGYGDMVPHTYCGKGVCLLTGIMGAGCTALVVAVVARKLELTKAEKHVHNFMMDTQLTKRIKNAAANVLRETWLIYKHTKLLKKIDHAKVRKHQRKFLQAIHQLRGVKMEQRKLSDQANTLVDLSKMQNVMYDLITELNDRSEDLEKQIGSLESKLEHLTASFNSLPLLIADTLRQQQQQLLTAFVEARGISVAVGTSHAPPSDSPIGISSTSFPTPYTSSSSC
Procedure, shortened: (§1)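 Rat sympathetic neurones (SK3 SKCa), short-term tissue culture. Action potentials evoked by depolarizing current pulses; afterhyperpolarization amplitude measured before, during and after compound applied in external solution at 2–4 concentrations, at least three neurones. Dequalinium reference in each assay. Hill fits with common Hill coefficient and maximum inhibition per assay gave IC50; EMR = test/dequalinium concentration for 50% AHP inhibition, by simultaneous weighted nonlinear least squares.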

[2] = target: Small conductance calcium-activated potassium channel protein 3 (Rattus norvegicus, UniProt P70605); experiment: Inhibition of SKca channel-mediated after-hypepolarization in rat sympathetic neurons; format: cell-based, Sympathetic neuron; procedure, shortened: as §1
Small conductance calcium-activated potassium channel protein 3, sequence (P70605 whole entry): as above

| EMR [1] | IC50 [2] | Structure (SMILES) |
| --- | --- | --- |
| 0.31 | 270 nM | c1ccc2c(NCCCOc3ccc(CCNc4ccnc5ccccc45)cc3OCCCNc3ccnc4ccccc34)ccnc2c1 |
| – | 27000 nM | N=C(N)NCCCNC(=O)/C=C/C(=O)N(CCCCCCCCN)CCCNC(=N)N |
| 0.23 | 130 nM | c1cc(OCCCNc2ccnc3ccccc23)c(OCCCNc2ccnc3ccccc23)c(OCCCNc2ccnc3ccccc23)c1 |
| 0.26 | 220 nM | c1ccc2c(NCCCNc3cc(OCCCNc4ccnc5ccccc45)cc(OCCCNc4ccnc5ccccc45)c3)ccnc2c1 |
| 0.1 | – | Nc1cc[n+](CCCC=C(CCCC[n+]2ccc(N)c3ccccc32)CCCC[n+]2ccc(N)c3ccccc32)c2ccccc12 |
| 0.48 | 360 nM | c1ccc2c(NCCCNCc3cc(OCCCNc4ccnc5ccccc45)cc(OCCCNc4ccnc5ccccc45)c3)ccnc2c1 |
| 33 | 17000 nM | N=C(N)NCCCNC(=O)/C=C/C(=O)N(CCCNC(=N)N)Cc1ccc(-c2ccc(CN)cc2)cc1 |
| 0.17 | 93 nM | c1ccc2c(NCCCCCN(CCCNc3ccnc4ccccc34)c3cc(OCCCNc4ccnc5ccccc45)cc(OCCCNc4ccnc5ccccc45)c3)ccnc2c1 |
| 1 | – | Cc1cc(N)c2ccccc2[n+]1CCCCCCCCCC[n+]1c(C)cc(N)c2ccccc21 |
| – | 25000 nM | NC(N)=NCc1ccc(/C=C\c2ccc(CN=C(N)N)cc2)cc1 |
| – | > 30000 nM | N=C(N)NCCCNC(=O)/C=C\C(=O)N(CCCCCCCCN)CCCNC(=N)N |
| 0.16 | 86 nM | CC[n+]1ccc(NCCCOc2cccc(OCCCNc3cc[n+](CC)c4ccccc34)c2OCCCNc2cc[n+](CC)c3ccccc23)c2ccccc21 |
| 0.23 | 130 nM | c1ccc2c(NCCCCCN(CCCNc3ccnc4ccccc34)Cc3cc(OCCCNc4ccnc5ccccc45)cc(OCCCNc4ccnc5ccccc45)c3)ccnc2c1 |
| 59 | – | N=C(N)NCc1ccc(/C=C\c2ccc(CNC(=N)N)cc2)cc1 |
| 0.59 | 490 nM | NCCCCCCCCN(CCCNc1ccnc2ccccc12)C(=O)/C=C/C(=O)NCCCNc1ccnc2ccccc12 |

| Structure (SMILES) | EMR [1] | IC50 [2] |
| --- | --- | --- |
| c1ccc2c(c1)c1cc[n+]2CCCCC[n+]2ccc(c3ccccc32)NCCCCCN1 | 0.003 | – |
| c1cc2cc(c1)C[n+]1ccc(c3ccccc31)NCc1ccc(cc1)CNc1cc[n+](c3ccccc13)C2 | 0.01 | – |
